# FGF22 binding-1: binders of human FGF22 protein, primary screen, FGF22 synaptogenesis inhibitor project, biophysical, thermal shift, single point; recombinant FGF22 thermal shift, SYPRO orange fluorescence; percent of sucrose octasulfate shift, DMSO zero; 340,000 tested, 1.5% active; activity (Tm shift, normalised), % at 9.99 µM; AID 651658, 2012;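 active = mean Tm shift, scaled 0 neutral to 100 positive control, at about 1.3% or above, every replicate too, limit read from the data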
# Target sequence (Q9HCT0 whole entry, looked up): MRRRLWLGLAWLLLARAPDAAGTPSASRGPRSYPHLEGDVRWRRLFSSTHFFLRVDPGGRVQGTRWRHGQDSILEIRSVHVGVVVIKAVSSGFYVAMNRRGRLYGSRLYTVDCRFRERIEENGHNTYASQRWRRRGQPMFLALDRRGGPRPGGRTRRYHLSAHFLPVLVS
# ERAP1 inh: human ERAP1 aminopeptidase inhibitors, primary screen, biochemical, single point, plate reader; Endoplasmic reticulum aminopeptidase 1 (Homo sapiens), Q9NZ08; recombinant ERAP1, Leu-AMC fluorescence, 60 min; inhibition, % at 10.7 µM; 340,000 tested, 0.15% active; AID 652197, 2013;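 active = mean replicate inhibition of at least 30%, or all replicates individually reaching that 30% level; inactive = mean below 30% and not every replicate reaching it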;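 also: 0% = neutral control wells and 100% = L-leucinethiol positive control wells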
# SIRT5 inh: SIRT5 desuccinylase inhibitors, primary screen, biochemical, fluorescence imaging, single point, set 5. NAD-dependent protein deacylase sirtuin-5, mitochondrial (Homo sapiens), Q9NXA8. Purified SirT5, succinyl-peptide AMC, trypsin-coupled fluorescence. inhibition, % at 15 µM. 330,000 tested, 1.1% active. AID 652115, 2013; in the data active = inhibition above about 15%
# Target sequence (Q9NXA8 whole entry, looked up): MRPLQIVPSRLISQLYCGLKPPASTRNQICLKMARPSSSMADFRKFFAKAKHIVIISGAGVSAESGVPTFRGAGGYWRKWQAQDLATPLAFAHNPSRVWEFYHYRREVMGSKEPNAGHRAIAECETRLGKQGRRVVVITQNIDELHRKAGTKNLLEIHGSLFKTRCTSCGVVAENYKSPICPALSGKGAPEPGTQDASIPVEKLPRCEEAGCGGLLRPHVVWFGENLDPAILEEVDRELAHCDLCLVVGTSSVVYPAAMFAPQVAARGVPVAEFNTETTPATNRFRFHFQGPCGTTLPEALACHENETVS
# PGC1a acetyl inh: inhibitors of PGC1a acetylation signal, primary screen, cell-based, U2OS, AlphaScreen, inhibitor mode; 350,000 tested, 0.17% active; AlphaScreen anti-acetyl-lysine; with virally co-expressed GCN5 acetyltransferase; AID 651687, 2012; inhibition, % at 15.6 µM;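 active = every replicate shows inhibition of at least 40%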;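 also: 0% = neutral control wells and 100% = positive control wells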
# FN deposit inh: inhibitors of fibronectin matrix deposition, primary screen, AH1F cells, Alexa488-fibronectin fluorescence, plate reader; AH1F fibroblasts, overnight; inhibition, % at 12.6 µM; 350,000 tested, 0.086% active; AID 743247, 2014;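 active = mean inhibition across replicates of 30% or more, regardless of how many single replicates reach that level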;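 also: positive control wells lacked labelled fibronectin entirely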
#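 Schedule: 1 h cell adhesion before compound, then overnight fibronectin incubation; test system: AH1F fibroblast monolayer depositing Alexa488-labelled fibronectin into matrix; quantity: 10000 AH1F cells per well; probe or stimulus: fluorescent fibronectin at 24 nM final; signal: fluorescence, ex 485 nm, em 525 nm; evaluation: percent inhibition as loss of matrix-bound fibronectin fluorescence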
# FGF22 binding-2: binders of human FGF22 protein, dose response, FGF22 synaptogenesis inhibitor project, biophysical, thermal shift, cherry-pick retest; shares compounds with FGF22 binding-1; recombinant FGF22 thermal shift, SYPRO orange fluorescence; thermal shift activity, °C (ΔTm) at 38 µM; 1,000 tested, 2% active; AID 720646, 2013;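 active = fitted rise in melting shift crosses a set limit at or below the top valid dose tested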
# FGF22 TSA: binders of human FGF22 protein, dose response, FGF22 synaptogenesis inhibitor project, biophysical, thermal shift, dry powder | shares compounds with FGF22 binding-1 | Thermal shift assay, SYPRO orange, melting temperature shift | Tm shift (activity), % at 38 µM | 50 tested, under 10 active | AID 743017, 2013;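 active = compounds whose fitted dose curve of melting temperature shift rises past a set threshold within the tested doses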
# SYPRO no-protein: compound-only thermal shift signal without protein, dose response, artefact control for FGF22 binder project, biochemical, cherry-picked samples, RT-PCR instrument. AC50, µM (series often up to 38 µM). compound-only SYPRO orange thermal shift counter-screen, no protein. 1,000 tested, 2% active. shares compounds with FGF22 binding-1;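 active = rising signal whose fitted curve reaches the 0.54 level within the top valid dose, showing a melting point, actives reach about 13 µM in these data; inactive = the rest, including activity in the opposite direction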; also: value is where the raw curve crosses a fixed level and not half-maximal
# * marks the source's active call; other numbers are inactive results; i = inactive; / = no result shown; [ ] = remark or other dose. The list is not random: actives were taken first. Their share in the collection is about 2.2%.
SMILES,FGF22 binding-1,ERAP1 inh,SIRT5 inh,PGC1a acetyl inh,FN deposit inh,FGF22 binding-2,SYPRO no-protein,others
CCCN(C)C[C@H]1Oc2cc(C#Cc3cccnc3)ccc2S(=O)(=O)N([C@H](C)CO)C[C@@H]1C,1.3*,1,4,-4,/,0.002,i,
COc1ccc(-c2ccc([C@@H]3[C@@H](CO)N4CCCCN(C(=O)c5ccc(F)cc5)C[C@@H]34)cc2)cc1,34*,1,-1,-3,/,0.089[42 µM],9µM*,
N#Cc1ccccc1NC(=O)CN1CCN(Cc2ccccc2)CC1,0,1,-2,-12,-8,/,/,
COc1ccc(C(=O)C2CCCN(C(=O)c3cc(C(C)C)no3)C2)cc1F (stereo not given),9.8*,1,-3,/,5,0.065,i,
CC(=O)c1cccc(NC(=O)C2CCCN2S(=O)(=O)c2cccs2)c1 (stereo not given),17*,10,-3,3,0,-0.082,i,
CNC[C@H]1Oc2ccc(NC(=O)C3CCCCC3)cc2C(=O)N([C@@H](C)CO)C[C@H]1C,1.2*,3,-3,10,/,0.17[42 µM],i,
Cc1cc(C)c2c(N=CN(C)C)c(C(=O)N3CCN(c4ncccn4)CC3)sc2n1,/,/,/,10,1,/,/,
C[C@H](CO)N1C[C@H](C)[C@H](CN(C)C(=O)CC2CC2)Oc2ncc(C#CC3(O)CCCC3)cc2C1=O,1.4*,-4,-2,-11,-5,-0.086,i,
COc1cc(-c2nc(C)c(C(C)=O)n2O)ccc1OCC(=O)Nc1ccc(Cl)cc1,2.5*,2,0,/,-6,-0.17,i,
CC(=O)c1c(C)nc(-c2ccc(OCC(=O)Nc3cccc(C)c3C)cc2)n1O,2.2*,-1,3,/,4,-0.018,i,
Cc1noc(C)c1NC(=O)Nc1ccc2c(c1)CC(=O)N([C@@H](C)CO)C[C@H](C)[C@@H](CN(C)Cc1ccc3c(c1)OCO3)O2,1.5*,-1,0,8,-5,0.13,i,
COc1ccc(NC(=O)c2[nH]ncc2[N+](=O)[O-])cc1,1.4*,2,-1,4,-2,-0.16,i,
COc1ccc(NS(=O)(=O)c2cccc(C(=O)NNC(=O)c3ccccc3O)c2)cc1,2.0*,3,-1,/,6,0.093,i,
C/C(=N\NC(=O)c1cccc(S(=O)(=O)N2CCOCC2)c1)c1ccc(OC(F)F)cc1,1.6*,-5,-2,/,10,0.04,i,
COc1ccccc1C#Cc1ccc([C@H]2[C@H](CO)N3CCCCN(C(=O)C4CCCC4)C[C@@H]23)cc1,0,0,17*,-9,/,/,/,
CCCc1cc(=O)oc2cc(C)cc(OCC(=O)NC(Cc3ccc(Cl)cc3)C(=O)O)c12 (stereo not given),0,4,-14,6,/,/,/,
O=C(NC1CCCCC1)N1CC(=O)N2[C@H](CO)[C@H](c3ccc(-c4cccc(F)c4)cc3)[C@H]2C1,1.4*,0,-1,1,/,0.29[42 µM],i,
CCC(=O)Nc1ccc2c(c1)OC[C@@H](C)N(Cc1cncnc1)C[C@@H](C)[C@H](OC)CN(C)C2=O,0,-2,-3,5,-5,/,/,
COC(=O)[C@]1(C)N[C@H](CN(C)C(=O)Nc2ccccc2)[C@@H]2C(=O)N(Cc3ccccc3)C(=O)[C@@H]21,42,-3,-5,/,15,/,/,
C[C@H]1CN([C@@H](C)CO)C(=O)c2cc(C#CCN(C)C)cnc2O[C@H]1CN(C)C(=O)c1cnccn1,0,1,3,16,/,/,/,
CCCNC(=O)C[C@H]1CC[C@H]2[C@H](COc3ccc(NC(=O)NCC)cc3C(=O)N2C)O1,0,1,-2,-6,-9,/,/,
O=S(=O)(O)c1cccc2cccc(Nc3ccccc3)c12,1.5*,43*,57*,1,6,0.012,i,
Cc1ccc(S(=O)(=O)N(C)C[C@H]2Oc3ccc(NC(=O)C4CC4)cc3CC(=O)N([C@@H](C)CO)C[C@@H]2C)cc1,0,-1,6,-8,/,/,/,
C[C@H](CO)N1C[C@H](C)[C@H](CN(C)C)Oc2ccc(NC(=O)NC3CCCCC3)cc2CC1=O,2.0*,-2,0,-5,-1,0.097[42 µM],i,
COc1ccc(CN2C[C@H](O)COC[C@H]3O[C@H](CC(=O)N4CCc5ccccc5C4)CC[C@@H]32)cc1,0,4,-2,-9,-4,/,/,
SMILES,FGF22 binding-1,ERAP1 inh,SIRT5 inh,PGC1a acetyl inh,FN deposit inh,FGF22 binding-2,SYPRO no-protein,others
O=Cc1cc(N=Nc2cccc(C(=O)O)c2)ccc1O,2.0*,3,5,/,-13,0.065,i,
CCCN(C)C[C@@H]1Oc2cc(-c3ccncc3)ccc2S(=O)(=O)N([C@@H](C)CO)C[C@@H]1C,-1,5,12,-7,-10,/,/,
O=C(Nc1cc(F)ccc1F)N[C@@H]1C=C[C@@H](CC(=O)N2CCc3ccccc3C2)O[C@H]1CO,0,-6,8,-6,6,/,/,
Cc1ccc(S(=O)(=O)N[C@H]2CC[C@H](CCNC(=O)C3CCOCC3)O[C@H]2CO)cc1,2.0*,3,0,-13,-7,0.44[42 µM],i,
COc1ccccc1C(=O)Nc1ccc2c(c1)C(=O)N(C)[C@@H]1CC[C@@H](CC(=O)NCc3ccc(Cl)c(Cl)c3)O[C@H]1CO2,0,-2,4,28,-9,/,/,
CC=Cc1ccc2n(c1=O)C[C@@H]1[C@@H](CO)[C@H](C(=O)NCC)[C@H]2N1Cc1ccccc1 (mixture of isomers),0,1,-1,/,/,/,/,
CC1CN(CCOCCSc2ccc(Cl)cc2)CC(C)O1 (stereo not given),0,-2,-3,17,3,/,/,

# Source: PubChem
